Shown is part of a subset that was picked to be rich in hits.
CHOP inh: CHOP inhibition in unfolded protein response. CHO-K1 CHOP-promoter luciferase, tunicamycin-induced, 15-18 h. inhibition, % at 10 µM. actives 3.8% (n = 220,000);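 active means compounds that reduced the stress-induced luciferase reporter signal by more than about 70% of percent inhibition, limit read from the data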
CHOP UPR activ: apoptotic UPR (CHOP) activation; activation, % at 10 µM; CHO-CHOP luciferase reporter, luminescence; percent of tunicamycin response over DMSO baseline; AID 449763; actives 0.34% (n = 330,000);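 active means at 10 µM dose, activation of 40% or more, normalized to positive control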
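System: CHO-CHOP luciferase reporter cell line | Buffer or medium: F12 medium containing 10% fetal bovine serum | Doses: One dose, 10 µM in 0.5% DMSO | Times: 6 h compound exposure at 37 °C after overnight seeding | Signal: Luciferase luminescence | Read-out: % activation vs tunicamycin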
GAA850 FXN act: activators of GAA850 frataxin (FXN) promoter. AID 540364. activation, % at 6 µM. HEK293 lucGAA850 FXN promoter luciferase reporter, 24 h; percent of 10 µM SAHA response. actives 0.56% (n = 360,000);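 active means activation above the average of all compounds screened plus 3 SD, cutoff fixed separately per campaign, cut at about 7.5% in these data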
UPR XBP1 act: adaptive UPR (XBP1) activation; actives 0.33% (n = 330,000); activation, % at 20 µM; AID 463104; CHO-XBP1 luciferase reporter, IRE1-XBP1 UPR activation, luminescence; percent of tunicamycin response, DMSO as zero;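 active means versus positive control, 20 µM dose yields 30% or more activation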
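Assay system: IRE1-XBP1 luciferase reporter CHO line. Input: 1000 cells/well. Buffer or medium: F12 with 10% serum. Doses: 20 µM, 1% DMSO. Times: overnight seeding at 37 °C, 6 h compound treatment at 37 °C. Technique: Steady-Glo luciferase glow luminescence, 10 min after reagent addition.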
UPR CHOP confirm: apoptotic UPR (CHOP) activation, confirmed | actives 64% (n = 1,000) | shares compounds with CHOP UPR activ | activation, % at 10 µM | AID 463112 | CHO-CHOP cells, CHOP-luciferase reporter luminescence; percent of tunicamycin response, DMSO as zero; in the data active means activation above about 33%
Hits are given with their value; – = inactive; · = no result given.

SMILES	CHOP inh	CHOP UPR activ	GAA850 FXN act	UPR XBP1 act	UPR CHOP confirm
CC(=O)OCc1c(C(F)(F)F)nn(C)c1Oc1ccccc1	–	–	–	–	·
CC1(C(=O)O)CCCN(C(=O)c2cc3ccccc3s2)C1 (configuration not stated)	·	·	–	·	·
Cc1ccc(O)c(CP(=O)(c2ccccc2)c2ccccc2)c1	–	–	–	–	·
COc1ccc(C(=O)CCS(=O)(=O)c2ccc(F)cc2)cc1OC	·	44	–	–	–
COc1cc(C(C[N+](=O)[O-])c2c(-c3ccccc3)cc3ccccn23)cc(OC)c1OC (configuration not stated)	–	–	–	–	·
C1C2CC3C1C3C2=NN=C1C2CC3C(C2)C13	·	·	–	·	·
Cc1ccc2c(c1)c(N=Nc1ccc([N+](=O)[O-])cc1)c(O)n2C	·	73	–	99	–
CC1=CC(=O)C(C(C)C)=C/C1=N/OC(=O)c1cccc([N+](=O)[O-])c1	–	73	–	–	48
CCn1c(CSc2nc3ccccc3s2)nnc1SCC(=O)c1ccc(O)c(O)c1	–	47	–	–	–
O=C(Nc1ccccc1)C1=C(Nc2ccccc2)CSC1	·	·	–	·	·
N#C/C(=C/c1ccc(N2CCCCCC2)o1)c1ccc(F)cc1	·	98	–	–	–
O=C(NCc1ccco1)c1cccc(-c2ccc3nccn3c2)c1	·	·	–	·	·
OC[C@@H]1CN(Cc2ccc3c(c2)OCO3)C[C@H](n2cnc3c(NC4CCCC4)ncnc32)O1	·	·	–	·	·
Cc1cc(NC(=O)CSc2nc(-c3cccs3)cc(C(F)(F)F)n2)no1	·	–	–	–	·
CCOC(=O)C(=Cc1ccc(OCc2ccc([N+](=O)[O-])cc2)c(OC)c1)C(=O)OCC	–	219	–	–	247
CCOc1cccc2cc(-c3csc(NC(=O)CCC(=O)NCCCN4CCC(C)CC4)n3)c(=O)oc12	–	–	·	–	·
O=C(CN1CCOCC1)Nc1ccc(-c2nc3ccccc3[nH]2)cc1	–	–	–	–	·
Cc1ccc(Sc2c([N+](=O)[O-])c(=O)n(C)c3ccccc23)cc1	·	101	–	–	99
Fc1ccc(Nc2nc(NCc3cccs3)nc3ccsc23)cc1	·	·	–	·	·
CCc1nc2ccc(C(=O)NCc3ccccc3OC)cn2c1N(CC)Cc1cccc(Br)c1	·	·	–	·	·
Cc1cn2nc(N)c3ccccc3c2n1	–	41	–	–	–
CCC(=O)Nc1ccc(S(=O)(=O)NC[C@H]2O[C@@H](n3cc(C)c(=O)[nH]c3=O)C[C@@H]2O)cc1	·	·	–	·	·
COc1ccc(-n2ncc(Cl)c(Cl)c2=O)cc1	–	50	–	–	–
S=C(Nc1ccccc1)Nc1ccccn1	·	·	–	·	·
COc1ccc(F)cc1S(=O)(=O)N1CCN(Cc2ccc3c(c2)OCO3)CC1	–	–	–	–	·
SMILES	CHOP inh	CHOP UPR activ	GAA850 FXN act	UPR XBP1 act	UPR CHOP confirm
COc1ccc(-n2nc3c(c2NC(=O)C(C)Cl)CSC3)cc1 (configuration not stated)	·	–	–	–	·
CCCCCCN1C[C@@H](n2cc(COC(=O)c3ccccc3)nn2)[C@H](O)C[C@@H]1c1ccc(Cl)cc1	·	·	–	·	·
Oc1ccc2ccccc2c1N=Nc1ccccn1	–	48	–	–	37
CCCCCCNC(=O)CCc1nc2cccnc2n1Cc1ccc(OC)cc1	·	–	–	–	·
COc1ccc2[nH]cc(C(=O)CCl)c2c1	–	102	–	–	39
CC1(C(=O)NCc2ccco2)Cc2c(-c3ccccc3)ccnc2O1 (configuration not stated)	·	·	–	·	·
CCOc1cccc2cc(-c3csc(NC(=O)CCC(=O)N4CCC(C)CC4)n3)c(=O)oc12	86	95	–	37	–
CC(C)CC(=O)Nc1cccc2c1C(=O)N(c1ccccc1)C2=O	–	–	–	–	·
Cc1ccc(NC(=O)c2nc(S(=O)(=O)Cc3ccccc3C)ncc2Cl)cc1C	·	237	–	–	170
Cc1cc(N/N=C/c2ccccc2[N+](=O)[O-])nc(-n2nc(C)cc2C)n1	–	121	–	–	94
